Reference: ChEMBL document CHEMBL4017549, “Structural Basis of Inhibition of ERα-Coactivator Interaction by High-Affinity N-Terminus Isoaspartic Acid Tethered Helical Peptides” (J Med Chem, 2017)
Active and inactive are the calls of the source. No cut-off for these calls is given here. Bridge positions count the residues as written; N and C are the ends. Square brackets hold non-standard residues; d marks the D form. Side chains are listed from the residue outwards. Peptide text beside a SMILES is read from it. * marks the point of attachment. ξ: configuration not given here. FITC = O=C1OC2(c3ccc(O)cc3Oc3cc(O)ccc32)c2ccc(NC(=S)*)cc21; ξtBuAla = CC(C)(C)CC(N)C(=O)O; ξD = NC(CC(=O)O)C(=O)O; ξDap = NCC(N)C(=O)O; βAla = NCCC(=O)O

How the values were obtained:
[1] = target: T1, Estrogen receptor (Homo sapiens) (UniProt P03372); experiment: Binding affinity to recombinant human GFP-fused ERalpha LBD (301 to 553 residues) expressed in Escherichia coli BL21(DE3) after 40 mins in presence of 17beta-estradiol by fluorescence polarization assay; conditions: in the assay text read “ERalpha LBD” for “GFP-fused ERalpha LBD”
T1 sequence (whole entry): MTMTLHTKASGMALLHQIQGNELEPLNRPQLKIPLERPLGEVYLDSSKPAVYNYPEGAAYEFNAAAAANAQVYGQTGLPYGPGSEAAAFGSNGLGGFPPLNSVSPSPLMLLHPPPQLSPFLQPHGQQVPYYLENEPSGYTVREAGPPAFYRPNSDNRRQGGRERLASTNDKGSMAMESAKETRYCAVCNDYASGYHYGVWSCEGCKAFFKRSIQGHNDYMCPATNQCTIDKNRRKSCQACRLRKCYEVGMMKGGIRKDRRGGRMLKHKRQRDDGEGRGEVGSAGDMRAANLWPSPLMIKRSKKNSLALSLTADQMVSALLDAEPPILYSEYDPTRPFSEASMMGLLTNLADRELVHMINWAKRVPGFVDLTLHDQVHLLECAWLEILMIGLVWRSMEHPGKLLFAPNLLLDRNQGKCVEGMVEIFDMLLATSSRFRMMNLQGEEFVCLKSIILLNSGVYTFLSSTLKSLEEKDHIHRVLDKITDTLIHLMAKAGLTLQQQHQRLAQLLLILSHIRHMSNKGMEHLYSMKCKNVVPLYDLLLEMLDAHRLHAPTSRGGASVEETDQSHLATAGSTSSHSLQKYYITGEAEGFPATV

[2] = Drug uptake in human MCF7 cells assessed per million cells at 5 uM after 3 hrs by FACS analysis; format: ADME, cell-based; conditions: mcf7, 3 h
Outline: (§1)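 Adherent cells seeded overnight, then exposed to 5 μM FITC-labelled peptide or DMSO in FBS-free medium, 3 h, 37 °C. After PBS washes (three), about 10000 cells per sample analysed by flow cytometry; mean cellular fluorescence intensity calculated. More than two independent experiments, SEM.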

[3] = Drug uptake in human U2OS cells assessed per million cells at 5 uM after 3 hrs by FACS analysis; format: ADME, cell-based; outline: as §1
[4] = target: T1, Estrogen receptor (Homo sapiens); experiment: Binding affinity to recombinant human GFP-fused ERalpha LBD (301 to 553 residues) expressed in Escherichia coli BL21(DE3) in presence of ERalpha inhibitor 4-hydroxytamoxifen by ITC
Outline: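 ITC at 25 °C. 50 μM peptide injected in 2 μL steps into 5 μM ERα LBD in 50 mM Tris pH 8.0, 150 mM NaCl, 1 mM TCEP containing 0.1 mM 4-hydroxytamoxifen instead of estradiol. Isotherm fitted.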

[5] = target: T1, Estrogen receptor (Homo sapiens); experiment: Binding affinity to recombinant human GFP-fused ERalpha LBD (301 to 553 residues) expressed in Escherichia coli BL21(DE3) in presence of 17beta-estradiol by ITC
Outline: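 ITC at 25 °C. 2 μL injections of 50 μM peptide into 5 μM ERα LBD in 50 mM Tris pH 8.0, 150 mM NaCl, 1 mM TCEP, 0.1 mM 17β-estradiol. Binding isotherm fitted for affinity.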

[6] = system: MCF7; experiment: Cytotoxicity against human MCF7 cells assessed as cell viability at 20 uM after 24 hrs by MTT assay; format: functional; conditions: MCF7, 24 h, read-out: Activity
[7] = target: T1, Estrogen receptor (Homo sapiens); experiment: Inhibition of ERalpha in human MCF7 cells assessed as downregulation of 17beta-estradiol-mediated pS2 mRNA expression at 5 uM preincubated for 4 hrs followed by 17beta-estradiol addition measured after 16 hrs by quantitative RT-PCR analysis; format: cell-based
Outline: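 MCF-7 cells hormone-depleted 72 h in phenol red-free DMEM with 5% charcoal-treated serum, given peptides or DMSO for 4 h, then 100 nM 17β-estradiol or DMSO for 16 h. pS2 mRNA measured by quantitative RT-PCR, normalized to β-actin. Three independent experiments, mean ± SEM.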

[8] = target: T1, Estrogen receptor (Homo sapiens); experiment: Inhibition of recombinant human GFP-fused ERalpha LBD (301 to 553 residues) expressed in human […] cells assessed as downregulation of 17beta-estradiol-induced transcription at 5 uM preincubated for 4 hrs followed by E2 addition measured after 20 hrs by dual luciferase reporter gene assay; format: cell-based
Outline: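 U2OS cells in phenol red-free DMEM with 10% charcoal-stripped FBS, transfected 4 h with pEGFP-C1-ERα, 3XERE firefly luciferase reporter and pRL-TK Renilla plasmids. Peptides for 4 h, then 10 nM E2 or DMSO for 20 h. Lysates read by dual-luciferase; firefly normalized to Renilla, then to DMSO-treated control. SEM from more than two independent experiments.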

SMILES	Activity [1]	viability at 20 µM [6]	also measured
CC[C@H](C)[C@@H]1NC(=O)C[C@H](NC(=O)[C@H](CCCNC(=N)N)NC(=O)CCNC(=S)Nc2ccc3c(c2)C(=O)OC32c3ccc(O)cc3Oc3cc(O)ccc32)C(=O)NCC(C(=O)N[C@@H](CCCNC(=N)N)C(=O)NC(CC(C)(C)C)C(=O)N[C@@H](CC(C)C)C(=O)N[C@@H](CCC(N)=O)C(N)=O)NC(=O)[C@H](CC(C)C)NC1=O (some centres not stated)	Active	–	Drug uptake [2]: Active; Drug uptake [3]: Active; Activity [4]: inactive; Activity [5]: Active
CC[C@H](C)[C@@H]1NC(=O)C[C@H](NC(=O)[C@H](CCCNC(=N)N)NC(=O)CCNC(=O)[C@H](Cc2c[nH]c3ccccc23)NC(C)=O)C(=O)NCC(C(=O)N[C@@H](CCCNC(=N)N)C(=O)N[C@@H](CC(C)C)C(=O)NC(CC(C)(C)C)C(=O)N[C@@H](CCC(N)=O)C(N)=O)NC(=O)[C@H](CC(C)C)NC1=O (some centres not stated)	–	43.1%	–
CC[C@H](C)[C@@H]1NC(=O)C[C@H](NC(=O)[C@H](CCCNC(=N)N)NC(=O)CCNC(=O)[C@H](Cc2c[nH]c3ccccc23)NC(C)=O)C(=O)NCC(C(=O)N[C@@H](CCCNC(=N)N)C(=O)N[C@@H](CC(C)C)C(=O)N[C@@H](CC(C)C)C(=O)N[C@@H](CCC(N)=O)C(N)=O)NC(=O)[C@H](CC(C)C)NC1=O (some centres not stated)	–	64.5%	–
CC[C@H](C)[C@@H]1NC(=O)C[C@H](NC(=O)[C@H](CCCNC(=N)N)NC(=O)CCNC(=O)[C@H](Cc2c[nH]c3ccccc23)NC(C)=O)C(=O)NCC(C(=O)N[C@@H](CCCNC(=N)N)C(=O)N[C@@H](CC(C)C)C(=O)N[C@@H](CC(C)C)C(=O)N[C@@H](CCC(N)=O)C(N)=O)NC(=O)C(CC(C)(C)C)NC1=O (some centres not stated)	–	53.9%	–
CC[C@H](C)[C@@H]1NC(=O)C[C@H](NC(=O)[C@H](CCCNC(=N)N)NC(=O)CCNC(=O)[C@H](Cc2c[nH]c3ccccc23)NC(C)=O)C(=O)NCC(C(=O)N[C@@H](CCCNC(=N)N)C(=O)NC(CC(C)(C)C)C(=O)N[C@@H](CC(C)C)C(=O)N[C@@H](CCC(N)=O)C(N)=O)NC(=O)[C@H](CC(C)C)NC1=O (some centres not stated)	–	53.9%	–
CC[C@H](C)[C@@H]1NC(=O)C(NC(=O)[C@H](CCCNC(=N)N)NC(=O)CCNC(=O)[C@H](Cc2c[nH]c3ccccc23)NC(C)=O)CNC(=O)C(CC(=O)N[C@@H](CCC(N)=O)C(=O)NC(CC(C)(C)C)C(=O)N[C@@H](CCCNC(=N)N)C(=O)NC(CC(C)(C)C)C(N)=O)NC(=O)C(CC(C)(C)C)NC1=O (stereo partly drawn) (Ac-W[βAla]R[ξDap]I[ξtBuAla][ξD]([Gln-ξtBuAla-Arg-ξtBuAla-NH2]); lactam 4-C)	–	79.2%	inhibition [7]: inactive; inhibition [8]: inactive
CC[C@H](C)[C@@H]1NC(=O)C[C@H](NC(=O)[C@H](CCCNC(=N)N)NC(=O)CCNC(=S)Nc2ccc3c(c2)C(=O)OC32c3ccc(O)cc3Oc3cc(O)ccc32)C(=O)NCC(C(=O)N[C@@H](CCCNC(=N)N)C(=O)N[C@@H](CC(C)C)C(=O)N[C@@H](CC(C)C)C(=O)N[C@@H](CCC(N)=O)C(N)=O)NC(=O)C(CC(C)(C)C)NC1=O (some centres not stated)	Active	–	–

Further lines, with some results ahead:

Activity [1]	SMILES	viability at 20 µM [6]	also measured
inactive	CC[C@H](C)[C@@H]1NC(=O)C(NC(=O)[C@H](CCCNC(=N)N)NC(=O)CCNC(=S)Nc2ccc3c(c2)C(=O)OC32c3ccc(O)cc3Oc3cc(O)ccc32)CNC(=O)C(CC(=O)N[C@@H](CCC(N)=O)C(=O)NC(CC(C)(C)C)C(=O)N[C@@H](CCCNC(=N)N)C(=O)NC(CC(C)(C)C)C(N)=O)NC(=O)C(CC(C)(C)C)NC1=O (stereo partly drawn) ({FITC-βAla}-R[ξDap]I[ξtBuAla][ξD]([Gln-ξtBuAla-Arg-ξtBuAla-NH2]); lactam 2-C)	–	Drug uptake [2]: Active; Drug uptake [3]: Active
Active	CC[C@H](C)[C@@H]1NC(=O)C[C@H](NC(=O)[C@H](CCCNC(=N)N)NC(=O)CCNC(=S)Nc2ccc3c(c2)C(=O)OC32c3ccc(O)cc3Oc3cc(O)ccc32)C(=O)NCC(C(=O)N[C@@H](CCCNC(=N)N)C(=O)N[C@@H](CC(C)C)C(=O)NC(CC(C)(C)C)C(=O)N[C@@H](CCC(N)=O)C(N)=O)NC(=O)[C@H](CC(C)C)NC1=O (some centres not stated)	–	–
